# Source: PubChem BioAssay
# Sampled rows, rich in hits. Any-hit rate of the full collection: about 5.6%.
# NR3A LBD binder – modulators (binders) of human NR3A ligand-binding domain | NR3A LBD differential scanning fluorimetry, Tm shift; 0% = protein alone, 100% = glycine-bound protein | hit rate 2.5% among 340,000 | Tm shift relative to glycine control, % at 25 µM | AID 1259313;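 active = melting temperature shift of at least 10% of the positive control shift, at one fixed dose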
# CHOP inhibitor – CHOP inhibition in unfolded protein response; CHO-K1 CHOP-promoter luciferase, tunicamycin-induced, 15-18 h; inhibition, % at 10 µM; hit rate 3.8% among 220,000; AID 2732;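 active = compounds that reduced the stress-induced luciferase reporter signal by more than about 70% of percent inhibition, limit read from the data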;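 note: 0% = tunicamycin plus vehicle and 100% = wells without tunicamycin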
# aDG glyco up – alpha-DG glycosylation activation. activation, % at 10 µM. Pro5-aDG cells, alpha-DG glycosylation AlphaScreen (IIH6); 0% Pro5, 100% B10-LARGE cell signal. hit rate 0.22% among 360,000. AID 624168;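 active = activation of at least 8% versus controls, or a plate z-score of at least 8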;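 note: Pro5 are CHO cells carrying HIG-tagged alpha-DG that lacks glycosylation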
# MPTP block – blocks calcium-induced mitochondrial swelling. isolated mouse mitochondria, Ca2+ swelling absorbance, 30 min. inhibition, % at 10 µM. hit rate 1.4% among 360,000. AID 602449;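 active = inhibition of 50% or more, scaled per plate between neutral and stimulator controls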;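 note: 0% = DMSO wells given calcium and 100% = 1 mM EGTA wells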
# XBP1 UPR activ – activators of adaptive arm of unfolded protein response (XBP1) | CHO-XBP1 luciferase reporter, IRE1-XBP1 UPR activation, luminescence; percent of tunicamycin response, DMSO as zero | activation, % at 20 µM | hit rate 0.33% among 330,000;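 active = versus positive control, 20 µM dose yields 30% or more activation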;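 note: 100% = tunicamycin at 10 µg/mL and 0% = DMSO only wells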
#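 Material: CHO-XBP1 cells stably carrying IRE1-XBP1-driven luciferase reporter | Medium: F12 with 10% serum | Compound dosing: 20 µM single concentration, DMSO 1% | Incubation: Overnight seeding at 37 °C, 6 h compound treatment at 37 °C | Detection: Steady-Glo luminescence read | Read-out basis: % activation of reporter signal versus tunicamycin and DMSO controls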
# UPR CHOP act – activators of apoptotic arm of unfolded protein response (CHOP); CHO-CHOP luciferase reporter, UPR activation, luminescence; percent of tunicamycin response over DMSO baseline; activation, % at 10 µM; hit rate 0.34% among 330,000;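 active = at 10 µM dose, activation of 40% or more, normalized to positive control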;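 note: 100% = tunicamycin at 10 µg/mL and 0% = DMSO alone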
#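 System: CHO CHOP reporter cells. Amount: 500 cells per well. Buffer or medium: F12 medium, 10% FBS. Compound dosing: one dose, 10 µM in 0.5% DMSO. Incubation: 6 h compound exposure at 37 °C after overnight seeding. Technique: Steady-Glo luciferase luminescence. Benchmarks: tunicamycin and DMSO controls.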
# * hit, by the source's call; . = not tested or not shown.
SMILES,NR3A LBD binder,CHOP inhibitor,aDG glyco up,MPTP block,XBP1 UPR activ,UPR CHOP act
Cc1ccc(N2C(=O)c3ccccc3C2=O)cc1,-0.4,-9.3,-0.1,0.1,5.4,20.4
COc1ccccc1N(C(C)=O)c1nc(C)cc(C)c1C#N,18.7*,-3.6,-0.3,-1.9,1.8,-2.5
O=C1C=C(Nc2cccnc2)c2ccccc2C1=O,-0.3,.,3.0,3.4,.,.
CCn1ccnc1CN(C)Cc1cn(-c2ccc(C)cc2)nc1-c1ccc(F)cc1,-0.3,75.3*,0.4,-2.0,-0.2,1.8
COc1cc(/C=C/C(=O)c2ccc(NS(=O)(=O)c3ccc(C)cc3)cc2)ccc1OC(F)F,22.9*,37.1,0.0,3.2,-3.4,15.3
O=Nc1c(O)n(Cc2c(Cl)cccc2Cl)c2ccccc12,-2.4,90.6*,-0.2,10.6,-0.2,0.3
COC(=O)[C@@H](NC(=O)N1CCN(c2cccc(C(F)(F)F)c2)CC1)C(C)C,-0.6,9.9,0.1,-2.0,-1.0,-0.5
O=C(N/N=C/C=C/c1cccc([N+](=O)[O-])c1)c1ccncc1,0.5,-3.7,-0.1,2.8,-1.6,-0.8
Cc1ccc(NS(=O)(=O)c2ccc(OCC(N)=O)cc2)cc1,-0.9,12.2,0.5,-1.6,-2.0,-1.6
NC(=O)CC(NC(=O)Cc1cccc2ccccc12)c1ccc(N2CCCCCCC2)c([N+](=O)[O-])c1 (centres undefined),-10.1,.,-0.2,0.7,-2.1,0.4
O=C(Nc1cccnc1)c1ccc(COc2ccccc2Br)cc1,35.8*,.,0.4,0.3,8.2,3.5
Cn1c(C(=O)NCCc2c[nH]c3ccccc23)cc2sccc21,15.8*,.,-0.2,-0.1,-1.8,4.0
Cc1ccn2c(=O)nc(SCC(=O)N3CCCC3)nc2c1,3.3,.,0.1,-0.2,0.0,-0.4
COc1cccc(Nc2nc(-c3ccccc3O)nc3ccccc23)c1,31.7*,.,0.0,4.0,3.9,8.9
COCCCNC1=C(C#N)C(=O)NC(c2cccs2)S1 (centres undefined),.,.,-0.2,-2.6,.,.
CC1C(=O)Nc2ccc(S(=O)(=O)N3CCN(c4cccc(C(F)(F)F)c4)CC3)cc2NC1=O (centres undefined),9.7,.,0.1,-0.4,-3.6,-0.2
O=C(COC(=O)c1ccccc1C(F)(F)F)NC(=O)NCc1ccco1,0.1,.,0.1,-0.3,1.9,0.5
CN(C)CCN(C)C1CN(Cc2ccc([N+](=O)[O-])cc2)S(=O)(=O)C1 (centres undefined),.,.,0.4,-1.2,.,.
NC1=C(Br)C(=O)c2ccccc2C1=O,-0.1,3.9,3.9*,5.2,0.2,3.1
O=c1oc(-c2ccccc2)cc(Cl)c1Cl,-0.1,.,-0.2,0.0,1.9,57.5*
Clc1ccc(-c2cc(-c3ccccc3)on2)cc1,0.5,.,0.0,0.0,0.5,3.1
CCOc1ccc(N2C(=O)CC(N3CCN(C(=O)CN4CCCC4)CC3)C2=O)cc1 (centres undefined),-0.4,44.9,0.2,0.1,-1.1,0.9
CC1(Cc2ccc(S(C)(=O)=O)cc2)C(=O)Nc2ccc(Cl)cc21 (centres undefined),.,.,-0.1,-1.7,.,.
Nc1ccc(C(=O)OCCc2ccccc2)cc1,-1.1,.,0.2,7.8,-2.4,-0.7
Cc1ccccc1C(=O)Nc1ccc2c(C#N)c3nc4ccccc4nc3n2c1,1.1,95.9*,-0.4,10.6,9.4,-2.8
SMILES,NR3A LBD binder,CHOP inhibitor,aDG glyco up,MPTP block,XBP1 UPR activ,UPR CHOP act
COc1ccc(N2CCN(C(=O)CSc3nnc4n3C(C)(C)Cc3ccccc3-4)CC2)cc1,-1.6,31.0,0.2,17.1,-2.3,-1.3
O=C(/C=C/c1c[nH]c2ccccc12)c1cccc2ccccc12,27.6*,87.0*,-0.1,11.9,1.2,2.7
CCS(=O)(=O)c1ccc2oc(Nc3ccc(C(C)(C)C)cc3)nc2c1,-2.7,71.6*,0.1,10.2,2.9,0.9
CCCCN1C(=O)C(=O)N(CC(=O)Nc2sc(CC)cc2C(=O)OCC)C1=O,12.8*,.,0.2,1.3,-2.5,-2.7
Cc1cccc(NC(=O)c2cc3ccccc3o2)c1,-1.3,6.0,-0.1,11.1,-0.9,3.3
c1ccc(Nc2ncnc3c2oc2ccccc23)cc1,-7.5,18.7,-0.2,-3.7,5.5,10.0
CC(C)C[C@H]1CN(CCCC[C@H]2CNC(=O)C(=O)N2CC2CCCCC2)C(=O)C(=O)N1Cc1ccccc1,.,.,-0.2,-1.3,.,.
CCOc1cccc(NC(=O)C2CC(=O)N(C)C(=Nc3cccc(F)c3)S2)c1 (centres undefined),.,91.3*,0.1,3.4,-2.9,1.0
COc1ccc(C2=NOC(Cn3nc(-c4ccccc4)cc3C(=O)NCc3ccccc3OC)C2)cc1 (centres undefined),24.5*,.,-0.1,0.1,1.8,0.4
C/C(=N/NC(=O)c1cccs1)c1c(C)[nH]n(-c2nc3ccccc3s2)c1=O,-10.8,-5.9,1.5,0.7,-0.1,-2.1
O=C(CNc1ccccc1)N/N=C/c1cc([N+](=O)[O-])ccc1N1CCCC1,1.7,73.2*,0.6,0.6,-4.2,-3.5
CC(C)(C)c1ccc(NC(=O)CCNC(=O)c2ccco2)cc1,-0.7,.,0.0,0.6,1.3,0.7
CN1CCC(OC(c2ccccc2)c2ccccc2)CC1,-0.8,-4.4,0.0,1.2,-8.0,2.0
CCc1noc(C)c1C(=O)Nc1nc(-c2ccc(Cl)cc2Cl)cs1,-21.2,72.9*,1.1,48.4,-0.9,-2.0
NNc1nc2ccc(Cl)cc2s1,-3.7,-14.0,-0.2,3.1,1.4,1.8
COc1cc(C(=O)N/N=C/c2ccc3c(c2)c2ccccc2n3C)ccc1O,38.1*,.,-0.4,-0.5,-1.6,-0.2
Cn1c2ccccc2c2ccc3c(c21)C(=O)C=CC3=O,-11.9,.,0.0,2.3,.,.
O=C(Cc1cccc2ccccc12)NCC1CCCO1 (centres undefined),13.1*,11.6,-0.4,-4.2,-1.9,-0.3
CC(N=c1ccccn1C(=O)Nc1ccc(Cl)cc1)c1ccco1 (centres undefined),23.9*,69.6,.,.,1.6,3.1
O=C(CSc1nc2[nH]ncc2c(=O)[nH]1)Nc1ccccc1C(F)(F)F,1.2,.,-0.2,-0.6,-2.6,1.9
O=C(Nc1ccc(-c2csc(Nc3ccccc3)n2)cc1)c1cc([N+](=O)[O-])cc(C(F)(F)F)c1,24.2*,11.6,-0.2,5.9,8.5,3.8
O=C(Cn1ccc(NC(=O)OCc2ccccc2)nc1=O)NCCCn1ccnc1,1.3,.,-0.2,1.1,0.3,-0.6
O=C(COC(=O)c1ccc[n+]([O-])c1)Nc1ccc([N+](=O)[O-])cc1Cl,-1.3,.,-0.1,0.6,0.4,1.1
O=C(CN1C(=O)NC(Cc2ccccc2)C1=O)Nc1ccc(F)c(Cl)c1 (centres undefined),29.3*,.,-0.2,1.6,-5.5,0.2
